High-throughput results deposited in PubChem by Broad Institute.
The list is not random: actives were taken first. Their share in the collection is about 1.1%.
CAL PDZ FP-1: CAL PDZ (human) peptide binding inhibition; purified CAL PDZ, TMR-peptide fluorescence polarization, 1 h; inhibition, % at 24.9 µM; 300,000 tested, 0.92% active;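 active = mean inhibition of at least 30% with at least half of replicates also reaching 30%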;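 note: 0% = DMSO neutral control and 100% = excess unlabeled competitor peptide PRC23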
PglD DTNB: PglD (C. jejuni) enzyme inhibition; purified PglD enzyme, DTNB colorimetric CoA detection; AID 602405; 360,000 tested, 0.098% active; inhibition, % at 12.5 µM; in the data active = inhibition above about 16%, passing the limit was not always enough
miR122 inh: miR-122 inhibition in Huh7 cells. 340,000 tested, 0.3% active. activation (reporter increase), % at 12.5 µM. AID 602342. Huh7 miR-122 Renilla luciferase sensor, 48 h; neutral wells = 0, positive control = 100;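 active = mean replicate activation score at least 90 and every replicate individually at or above 90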;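 note: higher luciferase means less miR-122 activity so hits act as miR-122 inhibitors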
Cneo AK release: Cryptococcus neoformans lysis via adenylate kinase release; C. neoformans lysis, adenylate kinase release luminescence, 4 h; normalised: neutral wells 0, clomiphene wells 100; lysis activity, % at 15 µM; 360,000 tested, 0.2% active; AID 651654;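 active = mean lysis activity across replicates of at least 80%, whatever share of replicates individually reach that level; inactive = mean lysis activity below 80%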
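Material: C. neoformans cells; Schedule: 4 h static compound exposure, 37 °C, read 1 h post-reagent; Measured by: adenylate kinase release luminescence; Read-out: signal increase indicating cell lysis; Controls: Clomiphene as positive lysis control.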
CAL PDZ FP-2: blocks peptide binding to human CAL PDZ domain. Q9HD26. purified CAL PDZ, TMR-peptide fluorescence polarization, 1 h. inhibition, % at 20 µM. 330,000 tested, 0.02% active;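 active = highest replicate inhibition of at least 40%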;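 note: plate controls were DMSO neutral control wells for no effect and unlabeled competitor peptide control wells for full effect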
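Test system: purified CerCALP PDZ construct; Compound dosing: one concentration, 20 µM compound; Also added: TMR-labelled reporter peptide T*-PRC34 bound in PDZ groove; Read-out: inhibition from polarization loss; Controls: unlabelled peptide and DMSO controls; Signal: FP readout, S and P plane fluorescence; Incubation: 1 h at RT.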
* marks the source's active call; other numbers are inactive results; · = no result given; [ ] = remark or other dose.

SMILES | CAL PDZ FP-1 | PglD DTNB | miR122 inh | Cneo AK release | CAL PDZ FP-2
COc1ccc(N2CC(O)=C(c3nc4ccccc4s3)C2=N)c(OC)c1 | -5 | 1 | 102* | 2 | -1
C[C@@H]1CCCCO[C@H](CN(C)Cc2ccc(C(=O)O)cc2)[C@@H](C)CN([C@@H](C)CO)C(=O)c2cc(NC(=O)Nc3ccccc3)ccc2O1 | · | 5 | 5[16.7 µM] | 4 | ·
O=C(C1CC(=O)N(c2ccc3c(c2)OCCO3)C1)N1CCN(S(=O)(=O)c2ccc(F)cc2)CC1 (stereo unspecified) | 68* | 0 | 1 | 0 | -2
O=C(NCCCN=C1NS(=O)(=O)c2ccccc21)c1ccc(F)cc1 | -9 | -1 | 4 | -2 | 1
CCCN(C)C[C@@H]1Oc2cc(-c3cncnc3)ccc2S(=O)(=O)N([C@@H](C)CO)C[C@@H]1C | · | 16* | · | · | ·
COc1ccc(-c2cc3c(=O)n(CC(=O)NCc4ccc(C)cc4)ncn3n2)cc1 | 12 | 0 | -11 | -2 | 1
CO[C@H]1CC[C@@H]2CCOc3c(C#N)cccc3C(=O)N(C)C[C@H](OC)[C@@H](C)C(=O)N(C)C[C@@H]1O2 | · | 0 | · | 86* | ·
CCC(C)(C(=O)NC1CCCCC1)N(C(=O)CC1NC(=O)NC1=O)c1c(C)n(C)n(-c2ccccc2)c1=O (stereo unspecified) | 34* | -1 | -5 | 1 | -2
CCCNC(=O)N1C[C@H](O)COC[C@@H]2O[C@@H](CC(=O)N[C@@H]3CCN(Cc4ccccc4)C3)CC[C@H]21 | · | 1 | -5[16.7 µM] | -2 | ·
O=C(Nc1ccccc1)N1CCCCN2[C@H](CO)[C@@H](c3ccc(C#CC4CC4)cc3)[C@@H]2C1 | · | -2 | 17[16.7 µM] | 100* | ·
CC1=C(c2ccccc2)CCC1=O | -2 | 2 | 7 | -1 | 1
Cc1cccc(Oc2ccc(N)cc2)c1 | -4 | · | · | · | 1
C[C@@H]1CN([C@@H](C)CO)C(=O)c2cc(NC(=O)C3CC3)ccc2O[C@H]1CN(C)S(=O)(=O)c1ccc(Cl)cc1 | · | 0 | -10[16.7 µM] | 19 | ·
COC(=O)CSc1nnc(CNS(=O)(=O)c2ccc(Cl)cc2)n1C | 0 | -3 | -11 | 1 | -1
C[C@@H]1CCCCO[C@H](CN(C)Cc2ccc3c(c2)OCO3)[C@H](C)CN([C@H](C)CO)C(=O)c2cc(NC(=O)Nc3cccc4ccccc34)ccc2O1 | · | 1 | 0[16.7 µM] | 88* | ·
Cc1ccc(CNS(=O)(=O)c2ccc3c(c2)CCN3C(=O)CCCC(=O)O)cc1 | 34* | · | · | · | 7
COc1ccc(-c2nn(CCC#N)cc2C=C(C#N)C#N)cc1 | 62* | 1 | 1 | -2 | -2
COc1ccc(C)cc1S(=O)(=O)NC1CCCCCC1 | -2 | 0 | 101* | -1 | -3
COc1ccccc1N1CC(C)(C)C(=O)N(C(=O)c2c(F)cccc2Cl)C1=S | 81* | -3 | 2 | 0 | -1
C[C@@H]1CN([C@@H](C)CO)C(=O)c2cc(NS(=O)(=O)c3ccc(F)cc3)ccc2O[C@H]1CN(C)S(=O)(=O)c1ccccc1 | · | 3 | -5[16.7 µM] | -1 | ·
Cc1ccc(C2=NN3C(C(=O)c4ccccc4)Oc4ccccc4C3C2)cc1 (stereo unspecified) | 3 | 0 | 114* | 0 | -2
CN1C(=O)N[C@@H]2c3ccccc3O[C@@]1(C)[C@@H]2COC(=O)c1ccccc1 | · | 1 | · | 96* | ·
C[C@H](CO)N1C[C@H](C)[C@H](CN(C)C(=O)Nc2ccc3c(c2)OCO3)OCCCC[C@H](C)Oc2ccc(NC(=O)CCC(F)(F)F)cc2C1=O | · | -1 | 8[16.7 µM] | -2 | ·
Nc1cc(=O)[nH]c(SCC(=O)N2N=C(c3ccc4ccccc4c3)CC2c2ccccc2)n1 (stereo unspecified) | 32* | -7 | -6 | -4 | 0
COc1ccccc1NC(=S)NCC1CCCCC1 | 1 | -3 | 182* | 6 | 0
SMILES | CAL PDZ FP-1 | PglD DTNB | miR122 inh | Cneo AK release | CAL PDZ FP-2
C[C@@H]1CN([C@H](C)CO)C(=O)c2cccc(NC(=O)c3ccncc3)c2O[C@H]1CN(C)C(=O)Nc1ccc(C(F)(F)F)cc1 | · | -4 | -3[16.7 µM] | 82* | ·
CC(C)[C@H](NC(=O)c1ccco1)C(=O)OCC(=O)Nc1cccc(F)c1 | 69* | · | · | · | -1
Cc1ccc(S(=O)(=O)NCCNS(=O)(=O)c2ccccc2Br)cc1 | -5 | 5 | 48 | -2 | -1
COCC(=O)N(C)C[C@@H]1Oc2ncc(C#CCC3CCCC3)cc2C(=O)N([C@@H](C)CO)C[C@H]1C | · | 3 | 14[16.7 µM] | 103* | ·
Nc1ccc(Oc2ccc([N+](=O)[O-])cc2[N+](=O)[O-])cc1 | 1 | -6 | 21 | -3 | 1
COc1cccc(S(=O)(=O)Nc2ccc3c(c2)C(=O)N(C)C[C@@H](OC)[C@@H](C)CN[C@H](C)CO3)c1 | · | 0 | 7[16.7 µM] | 0 | ·
O=C(Nc1ccccc1F)N1C[C@@H]2[C@H](c3ccccc31)[C@@H](CO)N2C(=O)C1CCCC1 | · | 13 | 130*[16.7 µM] | -4 | ·
CN(C)c1ccc(/C=C/c2ccc3ccccc3n2)cc1 | 100* | -3 | -1 | -5 | -1
Cc1noc(C)c1NC(=O)Nc1ccc2c(c1)CC(=O)N([C@@H](C)CO)C[C@@H](C)[C@@H](CN(C)Cc1ccc(C(=O)O)cc1)O2 | · | 0 | -10[16.7 µM] | -1 | ·
O=C(NCC(c1ccco1)N1CCN(c2ccccc2)CC1)C(=O)NC1CCCC1 (stereo unspecified) | · | 1 | -2 | 0 | 0
CC1=NC(C)(C)Cc2cc(C)c(C)cc21 | 54* | · | · | · | 0
C[C@H]1CCCCO[C@H](CN(C)C(=O)C2CCCCC2)[C@@H](C)CN([C@@H](C)CO)C(=O)c2cc(NC(=O)c3ccccc3)ccc2O1 | · | -2 | -6[16.7 µM] | 1 | ·
COc1ccc(CCC(=O)OCC(=O)N(C)c2c(N)n(Cc3ccccc3)c(=O)[nH]c2=O)cc1 | -2 | 10 | -4 | 1 | -3
CNC(=O)C[C@@H]1CC[C@H]2[C@H](COc3ccc(NC(=O)c4ccc5c(c4)OCO5)cc3C(=O)N2C)O1 | · | -3 | 8[16.7 µM] | -2 | ·
Cc1cccc2c1c1ccc3c(c1n2C)C(=O)C=CC3=O | -5 | 0 | · | -2 | -1
O=C(CN1CCOCC1)NCC[C@@H]1CC[C@@H](NC(=O)Nc2ccc(Cl)cc2)[C@H](CO)O1 | · | -4 | · | -2 | ·
CC(C)C(=O)Nc1nnc(S(=O)(=O)N(C)c2ccc(Cl)cc2)s1 | 45* | 2 | · | -1 | ·
O=C(C[C@H]1CC[C@H]2[C@@H](COC[C@H](O)CN2S(=O)(=O)c2ccc(F)cc2)O1)NCc1ccc(Cl)c(Cl)c1 | · | 22 | 4[16.7 µM] | 5 | ·
CCc1ccc(N(CC(=O)NC(C)(C)C)C(=O)CNC(=O)c2cccs2)cc1 | -4 | -2 | · | 5 | -4
